Results published in ChEMBL document CHEMBL1148946, “Farinosones A-C, neurotrophic alkaloidal metabolites from the entomogenous deuteromycete Paecilomyces farinosus” (J Nat Prod, 2004).

Columns and labels:
PC-12 [1] = assay: Induction of neuritogenic activity in rat PC12 cells assessed as cells with length of one cell diameter at 50 uM after 48 hrs by phase contrast microscope; assay type: functional
Procedure, shortened: (§1)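 PC-12 cells (DSMZ) were primed 5 days in DMEM with 1% HS, 0.5% FBS and 50 ng/mL NGF, then put back in full-serum DMEM. Cells were dispersed through a 21-gauge needle, seeded at 1 × 10^5 cells/mL on collagen-coated wells and allowed 4 h. Compound at final 20 or 50 µM (0.2% MeOH or DMSO) for 48 h; NGF 50 ng/mL control. Phase-contrast scoring of 300 cells in three areas of two wells.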

PC-12 [2] = assay: Induction of neuritogenic activity in rat PC12 cells assessed as round cells without differention at 50 uM after 48 hrs by phase contrast microscope; assay type: functional; procedure, shortened: as §1
PC-12 [3] = assay: Induction of neuritogenic activity in rat PC12 cells assessed as round cells without differention at 20 uM after 48 hrs by phase contrast microscope; assay type: functional; procedure, shortened: as §1
PC-12 [4] = assay: Induction of neuritogenic activity in rat PC12 cells assessed as cells with flattened appearance at 50 uM after 48 hrs by phase contrast microscope; assay type: functional; procedure, shortened: as §1
PC-12 [5] = assay: Induction of neuritogenic activity in rat PC12 cells assessed as cells with flattened appearance at 20 uM after 48 hrs by phase contrast microscope; assay type: functional; procedure, shortened: as §1
PC-12 [6] = assay: Cytotoxicity against rat PC12 cells at 0.1 to 50 uM after 4 hrs; assay type: cell-based; conditions: pc-12, 2 days, in the assay text read “after 2 days” for “after 4 hrs”
Procedure, shortened: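 MTT viability in PC-12 cells (DSMZ) in DMEM with 10% HS, 5% FBS and pen/strep; 5 × 10^4 cells/mL seeded, 1 h at 37 °C, then MeOH or DMSO stocks diluted in DMEM to 50, 20, 10, 1, 0.1 µM. Cells exposed 2 days at 37 °C, 5% CO2. MTT added for 4 h, SDS lysis overnight, OD 544 nm. Quadruplicate, mean ± SD; 0.2% MeOH/1% DMSO taken as 100% viability.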

PC-12 [7] = assay: Induction of neuritogenic activity in rat PC12 cells assessed as cells with longer than one cell diameter at 50 uM after 48 hrs by phase contrast microscope; assay type: functional; procedure, shortened: as §1
PC-12 [8] = assay: Induction of neuritogenic activity in rat PC12 cells assessed as cells with length of one cell diameter at 20 uM after 48 hrs by phase contrast microscope; assay type: functional; procedure, shortened: as §1

Structure (SMILES) | Activity (PC-12 [1]) [%] | Activity (PC-12 [2]) [%] | Activity (PC-12 [3]) [%] | Activity (PC-12 [4]) [%] | Activity (PC-12 [5]) [%] | Activity (PC-12 [6]) | Activity (PC-12 [7]) [%] | Activity (PC-12 [8]) [%]
CC(/C=C/C(=O)NC(CO)Cc1ccc(O)cc1)=C\C(C)CC(=O)O (stereo not drawn) [FARINOSONE C] | 13 | 27 | 47 | 60 | 53 | Non-toxic |  | 
CCC(C)/C=C(C)/C=C/C=C/C=C/C(=O)c1c(O)c(-c2ccc(O)cc2)c[nH]c1=O (stereo not drawn) [FARINOSONE A] | 60 | 30 | 60 |  |  | Non-toxic | 10 | 40
CCC(C)/C=C(C)/C=C/C=C/C=C/C(=O)c1c(O)c(-c2ccc(O)cc2)cn(O)c1=O (stereo not drawn) [FARINOSONE B] |  |  |  |  |  | Non-toxic |  | 
